Assay [1] has as its system H4. Briefly: Increase in long-lived protein degradation in human H4 cells after 4 hrs relative to control. Type of assay: functional. Details: concentration or dose not given beside the values.
The subject of assay [2] is H4. Briefly: Increase in long-lived protein degradation in human H4 cells after 1 hr relative to control. It is filed as functional. Details: concentration or dose not given beside the values.
The test system of assay [3] is H4. Briefly: Increase in light chain 3-GFP+ autophagosome vesicle number per cell in human H4 cells at 0.2 uM after 24 hrs by high throughput fluorescence microscopy relative to control. Type of assay: functional. The gist of the method:
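H4 cells stably expressing LC3-GFP were grown in DMEM with 10% FBS and 2 mM L-glutamine at 37°C, 5% CO2. They were exposed to each compound for 24 h, with DMSO as negative and rapamycin as positive control. Cells were then fixed in 4% paraformaldehyde and stained with 3 μg/ml DAPI. High-throughput fluorescence imaging scored LC3-GFP spot number, size and intensity, expressed relative to DMSO. Mean ± SD of triplicates; experiments repeated three times.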

The subject of assay [4] is H4. As to the kind of experiment: Induction of light chain 3-GFP level in human H4 cells at 0.2 uM after 24 hrs by high throughput fluorescence microscopy relative to control. It is filed as functional.
The test system of assay [5] is H4. Briefly: Reduction of poly(Q) level in human H4 cells expressing EGFP-Q79-HA after 24 hrs. It is filed as functional, cell-based. An outline of the steps: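 H4 cells were transiently transfected with an EGFP-Q79-HA expression vector. The medium was replaced 6 h after transfection and compounds were added. Poly(Q) was detected with anti-HA antibody.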
Assay [6] concerns H4. Briefly: Increase in light chain 3-GFP+ autophagosome vesicle intensity per cell in human H4 cells at 0.2 uM after 24 hrs by high throughput fluorescence microscopy relative to control. Type of assay: functional. The gist of the method: (§1)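 H4 cells stably expressing LC3-GFP, seeded in 96-well plates and exposed to compound for 24 h; screening concentrations were 3–12 μM, with rapamycin 0.22 μM and bafilomycin A1 0.40 μM. Cells fixed in 4% paraformaldehyde and stained with 3 μg/ml DAPI. Number, size and intensity of LC3-GFP spots measured by high-throughput fluorescence microscopy and expressed as percent of DMSO-treated wells. Rapamycin was the positive control. Triplicate wells, mean ± SD; experiments repeated three times.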

Assay [7] addresses T1, Serine/threonine-protein kinase mTOR (Homo sapiens, UniProt P42345). As to the kind of experiment: Effect on mTOR phosphorylation in human H4 cells at 0.2 uM after 4 hrs. It is filed as cell-based. An outline of the steps:
(§2)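 H4 cells treated with compound for 4 h; lysates analysed by Western blot using anti-phospho/non-phospho mTOR antibody, with actin as loading control; rapamycin used for comparison. Cells grown in DMEM with 10% FBS, penicillin/streptomycin, 2 mM L-glutamine at 37°C, 5% CO2.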

In assay [8] the test system is H4. Briefly: Increase in long-lived protein degradation in human H4 cells after 2 hrs relative to control. It is filed as functional. Details: concentration or dose not given beside the values.
The subject of assay [9] is H4. Briefly: Increase in light chain 3-GFP+ autophagosome vesicle area per cell in human H4 cells at 0.2 uM after 24 hrs by high throughput fluorescence microscopy relative to control. Type of assay: functional. The gist of the method: as §1
The test system of assay [10] is H4. As to the kind of experiment: Increase in FYVE-RFP+ vesicle intensity per cell in human H4 cells after 8 hrs relative to control. It is filed as functional. Details: concentration or dose not given beside the values. An outline of the steps: (§3)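 H4 cells stably expressing FYVE-RFP (H4-FYVE), grown in DMEM with 10% FBS, penicillin/streptomycin and 2 mM L-glutamine at 37°C, 5% CO2, seeded in 96-well plates and exposed to compound. Fixed in 4% paraformaldehyde, nuclei stained with 3 μg/ml DAPI, FYVE-RFP+ vesicles quantified by high-throughput fluorescence microscopy against DMSO control. Triplicate wells, mean ± SD.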

Assay [11] concerns H4. As to the kind of experiment: Increase in long-lived protein degradation in human H4 cells after 24 hrs relative to control. Details: concentration or dose not given beside the values. Type of assay: functional.
Assay [12] has as its system H4. As to the kind of experiment: Increase in ratio of light chain 3 subunit 2 to light chain 3 subunit 1 in human H4 cells at 0.2 uM after 4 hrs by Western blot. Type of assay: functional, cell-based. An outline of the steps: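 H4 cells were treated with each compound for 4 h, then lysed. Lysates were immunoblotted with anti-LC3 antibody, with actin as loading control. LC3II and LC3I bands were compared as an LC3II/LC3I ratio.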

Assay [13] has as its system H4. As to the kind of experiment: Increase in FYVE-RFP+ vesicle intensity per cell in human H4 cells after 4 hrs relative to control. Type of assay: functional. Details: concentration or dose not given beside the values. The gist of the method: as §3
The subject of assay [14] is H4. Briefly: Effect on FYVE-RFP+ vesicle intensity per cell in human H4 cells after 8 hrs relative to control. Details: concentration or dose not given beside the values. Type of assay: functional. An outline of the steps:
as §3

Assay [15] has as its system H4. Briefly: Effect on FYVE-RFP+ vesicle intensity per cell in human H4 cells after 4 hrs relative to control. Details: concentration or dose not given beside the values. It is filed as functional. The gist of the method: as §3
The target in assay [16] is T1, Serine/threonine-protein kinase mTOR. Briefly: Effect on mTOR phosphorylation in human H4 cells at 4.9 uM after 4 hrs. Type of assay: cell-based. An outline of the steps:
as §2

For assay [17], the system named is H4. Briefly: Increase in ratio of light chain 3 subunit 2 to light chain 3 subunit 1 in human H4 cells at 4.9 uM after 4 hrs by Western blot. Type of assay: functional, cell-based. The gist of the method: (§4)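 H4 cells were exposed to compound for 4 h, then lysed. Lysates were blotted with anti-LC3 antibody, with actin as loading control, and the LC3II/LC3I band ratio was taken.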
A general note: A western blot detects proteins with antibodies after separation by electrophoresis.

In assay [18] the test system is H4. As to the kind of experiment: Effect on FYVE-RFP+ vesicle intensity per cell in human H4 cells after 2 hrs relative to control. It is filed as functional. Details: concentration or dose not given beside the values. The gist of the method:
as §3

For assay [19], the system named is H4. As to the kind of experiment: Increase in light chain 3-GFP+ autophagosome vesicle intensity per cell in human H4 cells at 4.9 uM after 24 hrs by high throughput fluorescence microscopy relative to control. It is filed as functional. The gist of the method: (§5)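 H4 cells stably expressing LC3-GFP, seeded in 96-well plates and exposed to compound for 24 h; fixed in 4% paraformaldehyde, nuclei stained with 3 μg/ml DAPI. Automated fluorescence microscopy scored number, size and intensity of LC3-GFP spots; values expressed relative to DMSO-treated wells, rapamycin positive control. Triplicate wells, mean ± SD; experiments repeated three times.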

For assay [20], the system named is H4. Briefly: Increase in light chain 3-GFP+ autophagosome vesicle number per cell in human H4 cells at 4.9 uM after 24 hrs by high throughput fluorescence microscopy relative to control. Type of assay: functional. The gist of the method: (§6)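 H4 cells stably expressing LC3-GFP, kept in DMEM/10% FBS at 37°C, 5% CO2, were seeded in 96-well plates and exposed to compound for 24 h. Cells were then fixed in 4% paraformaldehyde and stained with 3 μg/ml DAPI. Automated fluorescence microscopy scored the number, size and intensity of LC3-GFP spots. Values are percent of DMSO wells, in triplicate, mean ± SD. Rapamycin served as positive control.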

The subject of assay [21] is H4. As to the kind of experiment: Induction of light chain 3-GFP level in human H4 cells at 5.0 uM after 24 hrs by high throughput fluorescence microscopy relative to control. Type of assay: functional. The gist of the method:
as §6

In assay [22] the test system is H4. Briefly: Induction of light chain 3-GFP level in human H4 cells at 4.9 uM after 24 hrs by high throughput fluorescence microscopy relative to control. Type of assay: functional. An outline of the steps: as §6
The subject of assay [23] is H4. Briefly: Increase in light chain 3-GFP+ autophagosome vesicle area per cell in human H4 cells at 3.9 uM after 24 hrs by high throughput fluorescence microscopy relative to control. It is filed as functional. The gist of the method:
as §5

Assay [24] has as its system H4. Briefly: Increase in light chain 3-GFP+ autophagosome vesicle intensity per cell in human H4 cells at 3.9 uM after 24 hrs by high throughput fluorescence microscopy relative to control. It is filed as functional. An outline of the steps:
as §5

Assay [25] has as its system H4. Briefly: Increase in light chain 3-GFP+ autophagosome vesicle number per cell in human H4 cells at 3.9 uM after 24 hrs by high throughput fluorescence microscopy relative to control. It is filed as functional. An outline of the steps:
as §6

Assay [26] has as its system H4. Briefly: Induction of light chain 3-GFP level in human H4 cells at 3.9 uM after 24 hrs by high throughput fluorescence microscopy relative to control. Type of assay: functional. The gist of the method:
as §6

Assay [27] has as its system H4. As to the kind of experiment: Increase in ratio of light chain 3 subunit 2 to light chain 3 subunit 1 in human H4 cells at 3.9 uM after 4 hrs by Western blot. Type of assay: functional, cell-based. An outline of the steps: as §4
For assay [28], the target named is T1, Serine/threonine-protein kinase mTOR. Briefly: Effect on mTOR phosphorylation in human H4 cells at 3.9 uM after 4 hrs. Type of assay: cell-based. An outline of the steps:
as §2

Assay [29] deals with H4. Briefly: Increase in FYVE-RFP+ vesicle intensity per cell in human H4 cells after 2 hrs relative to control. Details: concentration or dose not given beside the values. It is filed as functional. An outline of the steps: as §3
The subject of assay [30] is H4. Briefly: Increase in light chain 3-GFP+ autophagosome vesicle intensity per cell in human H4 cells at 6.1 uM after 24 hrs by high throughput fluorescence microscopy relative to control. It is filed as functional. An outline of the steps:
as §5

Assay [31] deals with H4. Briefly: Increase in light chain 3-GFP+ autophagosome vesicle number per cell in human H4 cells at 6.1 uM after 24 hrs by high throughput fluorescence microscopy relative to control. Type of assay: functional. The gist of the method: as §6
Assay [32] concerns H4. Briefly: Increase in light chain 3-GFP+ autophagosome vesicle area per cell in human H4 cells at 6.1 uM after 24 hrs by high throughput fluorescence microscopy relative to control. Type of assay: functional. The gist of the method:
as §5

In assay [33] the test system is H4. As to the kind of experiment: Induction of light chain 3-GFP level in human H4 cells at 6.1 uM after 24 hrs by high throughput fluorescence microscopy relative to control. Type of assay: functional. An outline of the steps: as §6

Active and inactive are the calls of the source. No cut-off for these calls is given here.

For `CO[C@H]1C[C@@H]2CC[C@@H](C)[C@@](O)(O2)C(=O)C(=O)N2CCCC[C@H]2C(=O)O[C@H]([C@H](C)C[C@@H]2CC[C@@H](O)[C@H](OC)C2)CC(=O)[C@H](C)/C=C(\C)[C@@H](O)[C@@H](OC)C(=O)[C@H](C)C[C@H](C)/C=C/C=C/C=C/1C` [SIROLIMUS], the Activity in the assay on H4 [1] was 149.89%; in the assay with H4 [2], 159.89%; in the assay with H4 [3], 205.66%; in the assay on H4 [4], 88.62%; in the assay on H4 [5] it was “Dose-dependent effect”; in the assay with H4 [6] it was 285.38%. In addition, the Activity with H4 [8] came out at 171.67%; with H4 [9], 259.68%; in the assay with H4 [10], 152.35%; in the assay on H4 [11] it was 165.87%; with H4 [13], 131.41%. Moreover, the AC50 result in assay [7] is recorded as “Not Active”. For the same molecule, the outcome in the assay with H4 [12] was Active.

With `CN(C)C(=O)C(CCN1CCC(O)(c2ccc(Cl)cc2)CC1)(c1ccccc1)c1ccccc1` [LOPERAMIDE], the Activity with H4 [1] was 125.21%; with H4 [2], 78.7%; with H4 [14], 95.7%; in the assay on H4 [15] it was 123.62%; in the assay on H4 [18] it was 115.39%; in the assay on H4 [5], “Dose-dependent effect”. The Activity in the assay on H4 [19] was found to be 666.5%; in the assay with H4 [8], 122.1%; in the assay with H4 [20], 235.49%; in the assay with H4 [11], 139.19%; in the assay with H4 [21], 339.4%; with H4 [22] it was 126.76%. For the same molecule, the outcome in assay [16] was inactive. Moreover, the outcome with H4 [17] was Active.

Consider `C=C(C)[C@H]1O[C@H]2CC[C@@]3(C)[C@@](O)(CC[C@H]4[C@@H]5OC(C)(C)[C@H]6C[C@@H]7C(=C)Cc8c(Cl)cc9[nH]c(c5c9c8[C@@]76O)[C@@]43C)[C@@]23O[C@H]3[C@H]1O` [PENITREM A], for which the Activity is listed as 132.13% with H4 [1]; 163.15% in the assay with H4 [23]; 92.88% in the assay with H4 [2]; 166.85% with H4 [24]; 146.36% in the assay with H4 [25]; 93.08% in the assay with H4 [26]. The Activity entry with H4 [5] was “Dose-dependent effect”; with H4 [8] it was 126.09%; in the assay on H4 [10] it was 72.71%; in the assay on H4 [11], 141.83%; in the assay on H4 [13], 87.41%; in the assay with H4 [29], 121.4%. Besides, the outcome in the assay with H4 [27] was Active. Besides, the outcome in assay [28] was inactive.

Consider `CC1=C2C[C@H]3[C@@H](CC=C4C[C@@H](O)CC[C@@]43C)[C@@H]2CC[C@]12O[C@@H]1C[C@H](C)CN[C@H]1[C@H]2C` [CYCLOPAMINE], for which the Activity is reported as 109.69% with H4 [1]; 91.74% in the assay on H4 [2]; 96.38% with H4 [14]; 75.21% in the assay with H4 [15]; 1564.12% with H4 [30]; 313.88% in the assay with H4 [31]. The Activity in the assay with H4 [18] is reported as 108.75%; with H4 [32], 511.72%; in the assay on H4 [8], 111.02%; in the assay with H4 [11] it was 103.97%; in the assay on H4 [33] it was 110.76%.
